Measurements from ChEMBL document CHEMBL1649261, “Pharmacodynamic profile of tigecycline against methicillin-resistant Staphylococcus aureus in an experimental pneumonia model” (Antimicrob Agents Chemother, 2009).
In brackets after ≈: the same amount, converted by molar mass.

Assays:
[1] = Ratio of fAUC (0 to 8 hrs) in epithelial lining fluid to plasma of Staphylococcus aureus-infected BALB/c mouse at 50 mg/kg, sc administered as single dose; type: ADME, organism-based; set-up: dose 50 mg/kg, route subcutaneous
Procedure, shortened: (§1)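 Neutropenic BALB/c mice (cyclophosphamide ip 250 and 100 mg/kg, 4 d and 1 d pre-inoculation) infected orally with S. aureus in 3% mucin. Single 0.2-ml sc dose in normal saline; six mice per time point. Serum sampled 0.25–8 h, BAL at 0.25, 1, 4, 8 h; HPLC; ELF by urea correction. Trapezoidal AUC0-8; serum corrected for ultrafiltration protein binding, BAL drug assumed free.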

[2] = Tmax in BALB/c mouse infected with Staphylococcus aureus at 12.5 mg/kg, sc administered as single dose; type: ADME, organism-based; set-up: dose 12.5 mg/kg, route subcutaneous; details: in vivo
Procedure, shortened: (§2)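 Neutropenic BALB/c mice (cyclophosphamide ip 250 and 100 mg/kg, days −4 and −1) with S. aureus pneumonia from oral instillation of 0.05 ml of a 3% mucin suspension received a single 0.2-ml sc dose in normal saline. Serum was taken at 0.25, 0.5, 1, 1.5, 2, 4, 6 and 8 h, six mice per time point. Drug was measured by validated HPLC.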

[3] = Ratio of fAUC to MIC in hospital-acquired methicillin-resistant Staphylococcus aureus 56-infected BALB/c mouse at […] maximal effective concentration; type: functional
Procedure, shortened: (§3)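 Neutropenic BALB/c mice (cyclophosphamide 250 and 100 mg/kg i.p., 4 and 1 days before infection) were infected by oral inhalation of 0.05 ml inoculum in 3% mucin under isoflurane. Subcutaneous tigecycline (1.56–150 mg/kg/day, single or 2–3 divided doses, saline vehicle) was started 6 h post-infection. At 24 h lungs were homogenized and plated; change in log10 CFU was taken versus 0-h controls.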

[4] = Ratio of fAUC to MIC in hospital-acquired methicillin-resistant Staphylococcus aureus 152-infected BALB/c mouse at bacteriostatic concentration; type: functional
Procedure, shortened: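 Neutropenic BALB/c mice (cyclophosphamide ip 250 and 100 mg/kg, 4 days and 1 day pre-inoculation), isoflurane-anaesthetised, inoculated via the mouth with 0.05 ml of 3.0 × 10^8 CFU/ml in 3% mucin. SC tigecycline in saline, 1.56–150 mg/kg/day single or 2–3 divided doses from 6 h. Whole-lung CFU at 24 h versus 0-h controls; sigmoid Emax fit of Δlog10 CFU against fAUC/MIC gives stasis value.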

[5] = Ratio of fAUC to MIC in hospital-acquired methicillin-resistant Staphylococcus aureus 56-infected BALB/c mouse at 80% maximal effective concentration; type: functional; procedure, shortened: as §3
[6] = Tmax in BALB/c mouse infected with Staphylococcus aureus at 25 mg/kg, sc administered as single dose; type: ADME, organism-based; set-up: dose 25 mg/kg, route subcutaneous; details: in vivo; procedure, shortened: as §2
[7] = Ratio of fAUC to MIC in community-acquired methicillin-resistant Staphylococcus aureus 144-infected BALB/c mouse at bacteriostatic concentration; type: functional; procedure, shortened: as §3
[8] = Ratio of fAUC to MIC in community-acquired methicillin-resistant Staphylococcus aureus 147-infected BALB/c mouse at bacteriostatic concentration; type: functional; procedure, shortened: as §3
Staphylococcus aureus [9] = assay: Antibacterial activity against community-acquired methicillin-resistant Staphylococcus aureus 156 by microdilution method; type: functional
Procedure, shortened: (§4)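 Tigecycline MIC measured in triplicate by broth microdilution following CLSI guidelines. Isolates were stored at −80°C in skim milk and subcultured twice on blood agar before testing.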

[10] = AUC (0 to 24 hrs) in BALB/c mouse infected with Staphylococcus aureus at 6.25 mg/kg, sc administered as single dose; type: ADME, organism-based; set-up: time < 24 hr, dose 6.25 mg/kg, route subcutaneous; details: plasma; procedure, shortened: as §2
Staphylococcus aureus [11] = assay: Antibacterial activity against hospital-acquired methicillin-resistant Staphylococcus aureus 152 by microdilution method; type: functional; procedure, shortened: as §4
[12] = AUC (0 to 8 hrs) in Staphylococcus aureus-infected BALB/c mouse epithelial lining fluid at 12.5 mg/kg, sc administered as single dose; type: ADME, organism-based; set-up: time < 8 hr, dose 12.5 mg/kg, route subcutaneous
Procedure, shortened: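 Infected neutropenic BALB/c mice received a single sc dose in saline. Normal-saline bronchoalveolar lavage was done at 0.25, 1, 4 and 8 h, six mice per time. HPLC drug levels in lavage were converted to epithelial lining fluid concentrations with the serum/BAL urea ratio. AUC0-8 was calculated by the trapezoidal rule, and ELF drug was taken as free drug.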

[13] = Ratio of fAUC to MIC in community-acquired methicillin-resistant Staphylococcus aureus 147-infected BALB/c mouse at 80% maximal effective concentration; type: functional; procedure, shortened: as §3
Staphylococcus aureus [14] = assay: Antibacterial activity against community-acquired methicillin-resistant Staphylococcus aureus 144 by microdilution method; type: functional; procedure, shortened: as §4
[15] = AUC (0 to 24 hrs) in BALB/c mouse infected with Staphylococcus aureus at 50 mg/kg, sc administered as single dose; type: ADME, organism-based; set-up: time < 24 hr, dose 50 mg/kg, route subcutaneous; details: plasma; procedure, shortened: as §2
[16] = Tmax in BALB/c mouse infected with Staphylococcus aureus at 6.25 mg/kg, sc administered as single dose; type: ADME, organism-based; set-up: dose 6.25 mg/kg, route subcutaneous; details: in vivo; procedure, shortened: as §2
[17] = Ratio of fAUC to MIC in hospital-acquired methicillin-resistant Staphylococcus aureus 152-infected BALB/c mouse at […] maximal effective concentration; type: functional; procedure, shortened: as §3
[18] = AUC (0 to 24 hrs) in BALB/c mouse infected with Staphylococcus aureus at 12.5 mg/kg, sc administered as single dose; type: ADME, organism-based; set-up: time < 24 hr, dose 12.5 mg/kg, route subcutaneous; details: plasma; procedure, shortened: as §2
[19] = AUC (0 to 24 hrs) in BALB/c mouse infected with Staphylococcus aureus at 25 mg/kg, sc administered as single dose; type: ADME, organism-based; set-up: time < 24 hr, dose 25 mg/kg, route subcutaneous; details: plasma; procedure, shortened: as §2
[20] = Half life in BALB/c mouse infected with Staphylococcus aureus at 50 mg/kg, sc administered as single dose; type: ADME, organism-based; set-up: dose 50 mg/kg, route subcutaneous; details: in vivo; procedure, shortened: as §2
[21] = Ratio of fAUC to MIC in community-acquired methicillin-resistant Staphylococcus aureus 156-infected BALB/c mouse at […] maximal effective concentration; type: functional; procedure, shortened: as §3
[22] = Protein binding in Staphylococcus aureus-infected BALB/c mouse serum at 50 mg/kg, sc administered as single dose; type: ADME, organism-based; set-up: dose 50 mg/kg, route subcutaneous; details: read-out: PB (converted)
Procedure, shortened: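 Ultrafiltration was run in triplicate with 30,000-MW cutoff devices. Drug was diluted into fresh mouse serum to final 1.5, 3, 6 and 15 μg/ml, held at 37°C for 10 min with shaking, and centrifuged at 1,000 × g for 45 min at 10°C. Binding was calculated as (S − SUF)/S × 100 for each concentration, each matched to a dose by its peak serum level.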

[23] = Cmax in BALB/c mouse infected with Staphylococcus aureus at 6.25 mg/kg, sc administered as single dose; type: ADME, organism-based; set-up: dose 6.25 mg/kg, route subcutaneous; details: in vivo; procedure, shortened: as §2
[24] = Ratio of fAUC to MIC in community-acquired methicillin-resistant Staphylococcus aureus 156-infected BALB/c mouse at bacteriostatic concentration; type: functional; procedure, shortened: as §3
[25] = Ratio of fAUC (0 to 8 hrs) in epithelial lining fluid to plasma of Staphylococcus aureus-infected BALB/c mouse at 12.5 mg/kg, sc administered as single dose; type: ADME, organism-based; set-up: dose 12.5 mg/kg, route subcutaneous; procedure, shortened: as §1
[26] = Ratio of fAUC to MIC in community-acquired methicillin-resistant Staphylococcus aureus 147-infected BALB/c mouse at […] maximal effective concentration; type: functional; procedure, shortened: as §3
[27] = Cmax in BALB/c mouse infected with Staphylococcus aureus at 12.5 mg/kg, sc administered as single dose; type: ADME, organism-based; set-up: dose 12.5 mg/kg, route subcutaneous; details: in vivo; procedure, shortened: as §2

With `CN(C)c1cc(NC(=O)CNC(C)(C)C)c(O)c2c1C[C@H]1C[C@H]3[C@H](N(C)C)C(O)=C(C(N)=O)C(=O)[C@@]3(O)C(O)=C1C2=O` [TIGECYCLINE] as the molecule, how does the Kp uu [1] read?
The Kp uu was 23.9.

What about the Tmax [2] of the same molecule?
The Tmax was 16.2 min.

What about the fAUC/MIC [3] of the same molecule?
Its fAUC/MIC is 0.38.

What about the fAUC/MIC [4] of the same molecule?
Its fAUC/MIC is 1.51.

What about the fAUC/MIC [5] of the same molecule?
Its fAUC/MIC is 2.11.

And the Tmax [6]?
The Tmax was 44.4 min.

And the fAUC/MIC [7]?
Its fAUC/MIC is 2.17.

What about the fAUC/MIC [8] of the same molecule?
The fAUC/MIC was 0.41.

And the MIC (Staphylococcus aureus [9])?
The MIC was 0.125 µg/mL (≈ 0.213 µM).

What about the AUC(0-t) at 24 h [10] of the same molecule?
The AUC(0-t) at 24 h was 9980 ng·h/mL.

And the MIC (Staphylococcus aureus [11])?
The MIC was 0.25 µg/mL (≈ 0.427 µM).

And the AUC(0-t) at 8 h [12]?
The AUC(0-t) at 8 h was 11000 ng·h/mL.

What about the fAUC/MIC [13] of the same molecule?
The fAUC/MIC was 3.12.

And the MIC (Staphylococcus aureus [14])?
Its MIC is 0.25 µg/mL (≈ 0.427 µM).

What about the AUC(0-t) at 24 h [15] of the same molecule?
Its AUC(0-t) at 24 h is 72500 ng·h/mL.

And the Tmax [16]?
Its Tmax is 20.4 min.

And the fAUC/MIC [17]?
The fAUC/MIC was 1.43.

What about the AUC(0-t) at 24 h [18] of the same molecule?
Its AUC(0-t) at 24 h is 16500 ng·h/mL.

And the AUC(0-t) at 24 h [19]?
Its AUC(0-t) at 24 h is 37500 ng·h/mL.

And the half-life [20]?
The half-life was 691 min.

What about the fAUC/MIC [21] of the same molecule?
Its fAUC/MIC is 3.91.

What about the fraction unbound [22] of the same molecule?
The fraction unbound was 0.041.

What about the Cmax [23] of the same molecule?
Its Cmax is 1570 ng/mL.

And the fAUC/MIC [24]?
The fAUC/MIC was 4.18.

And the Kp uu [25]?
The Kp uu was 7.02.

And the fAUC/MIC [26]?
Its fAUC/MIC is 0.69.

What about the Cmax [27] of the same molecule?
Its Cmax is 3090 ng/mL.
